Experimental data taken from ChEMBL document CHEMBL1122255, “Synthesis and receptor binding studies relevant to the neuroleptic activities of some 1-methyl-4-piperidylidene-9-substituted-pyrrolo[2,1-b][3]benzazepine derivatives” (J Med Chem, 1983).

Tests used:
[1] = target: T1, Alpha-1A adrenergic receptor (Bos taurus, UniProt P18130); experiment: Displacement of [3H]- prazosin radioligand binding at the alpha 1-adrenergic binding site of calf cerebral cortex; format: tissue-based
T1 sequence (P18130 whole entry): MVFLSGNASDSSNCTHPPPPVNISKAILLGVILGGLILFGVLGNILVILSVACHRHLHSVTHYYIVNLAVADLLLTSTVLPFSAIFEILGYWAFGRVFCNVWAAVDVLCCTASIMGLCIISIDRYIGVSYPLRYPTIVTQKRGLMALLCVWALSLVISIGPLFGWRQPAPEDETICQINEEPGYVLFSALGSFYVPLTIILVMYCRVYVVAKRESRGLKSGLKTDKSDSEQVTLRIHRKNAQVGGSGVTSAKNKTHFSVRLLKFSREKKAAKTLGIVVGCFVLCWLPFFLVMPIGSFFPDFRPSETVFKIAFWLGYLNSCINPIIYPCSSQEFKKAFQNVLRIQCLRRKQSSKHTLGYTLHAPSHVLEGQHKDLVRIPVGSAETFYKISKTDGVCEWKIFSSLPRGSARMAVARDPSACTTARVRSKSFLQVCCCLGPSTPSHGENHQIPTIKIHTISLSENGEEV

[2] = target: T2, Alpha-2A adrenergic receptor (Bos taurus, UniProt Q28838); experiment: Displacement of [3H]- clonidine radioligand binding at the alpha-2 adrenergic receptor binding site of calf cerebral cortex; format: tissue-based
T2 sequence (Q28838 whole entry): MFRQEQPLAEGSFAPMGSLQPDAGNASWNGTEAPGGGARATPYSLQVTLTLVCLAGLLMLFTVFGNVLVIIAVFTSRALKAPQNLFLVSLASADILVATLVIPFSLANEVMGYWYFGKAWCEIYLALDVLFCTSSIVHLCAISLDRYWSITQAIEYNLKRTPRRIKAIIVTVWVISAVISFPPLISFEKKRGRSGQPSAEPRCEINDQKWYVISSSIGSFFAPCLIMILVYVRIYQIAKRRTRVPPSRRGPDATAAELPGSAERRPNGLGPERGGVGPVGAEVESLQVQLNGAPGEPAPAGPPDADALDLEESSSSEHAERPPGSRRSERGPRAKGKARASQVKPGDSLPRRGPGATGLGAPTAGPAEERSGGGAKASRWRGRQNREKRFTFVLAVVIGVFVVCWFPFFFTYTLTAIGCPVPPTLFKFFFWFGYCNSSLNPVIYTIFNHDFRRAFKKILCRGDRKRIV
Method in brief: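 Calf cerebral cortex membranes were incubated with [3H]clonidine (23 Ci/mmol) at 0.2 nM and 3–5 triplicate test concentrations. Nonspecific binding was defined with 100 nM clonidine. Bound ligand was isolated by rapid filtration and counted by liquid scintillation. IC50 for displacing specific binding came from percent inhibition–concentration data by regression.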

[3] = target: Muscarinic acetylcholine receptor; experiment: Displacement of [3H]- QNB binding at the muscarinic-cholinergic binding site of rat brain S1

Row | Ki [1] | Ki [2] | Ki [3] | SMILES
1 | 30 nM | 1030 nM | 21 nM | CN1CCC(=C2c3cc(C#N)ccc3C=Cn3cccc32)CC1
2 | 44 nM | 430 nM | 60 nM | CN1CCC(=C2c3cc(Br)ccc3CCn3cccc32)CC1
3 | 130 nM | 730 nM | 49 nM | CN1CCC(=C2c3ccccc3CCn3cccc32)CC1
4 | 36 nM | 330 nM | 250 nM | CN1CCC(=C2c3cc(SC(F)(F)F)ccc3CCn3cccc32)CC1
5 | 19 nM | 210 nM | 18 nM | CN1CCC(=C2c3cc(Br)ccc3C=Cn3cccc32)CC1
6 | – | 2050 nM | 270 nM | CN1CCC(=C2c3cc(C#N)ccc3CCn3cccc32)CC1
7 | 1200 nM | 77000 nM | 9800 nM | CN1CCC(=C2c3cc(C(=O)O)ccc3C=Cn3cccc32)CC1
8 | 13 nM | 230 nM | 88 nM | CN1CCC(=C2c3cc(SC(F)(F)F)ccc3C=Cn3cccc32)CC1
9 | – | – | 4 nM | CN1CCC(=C2c3ccccc3C=Cc3ccccc32)CC1 [CYPROHEPTADINE]
10 | 29 nM | 226 nM | 14.5 nM | CN1CCC(=C2c3ccccc3C=Cn3cccc32)CC1
11 | 80 nM | 600 nM | 48 nM | CN1CCC(=C2c3cc(Cl)ccc3CCn3cccc32)CC1
12 | – | – | > 50000 nM | CN1CCC(=C2c3cc(C(=O)O)ccc3CCn3cccc32)CC1
13 | 20 nM | 310 nM | 20 nM | CN1CCC(=C2c3cc(Cl)ccc3C=Cn3cccc32)CC1
